# Assay outcomes as filed in PubChem.
# MrgX1 antag – antagonists of human MrgX1 receptor; AID 588676; Q96LB2; hit rate 1.3% among 310,000; MRGX1-HEK293 calcium flux, Fluo-4, BAM8-22 antagonism; hits give low values; B-score at 10 µM;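 active = calcium-response B-score plate-corrected more than 3 library SD below zero, starting fluorescence within 5 deviations, no agonist response on first addition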;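 note: peak minus trough fluorescence over baseline after final BAM8-22 challenge near maximal dose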
# Target sequence (Q96LB2 whole entry, looked up): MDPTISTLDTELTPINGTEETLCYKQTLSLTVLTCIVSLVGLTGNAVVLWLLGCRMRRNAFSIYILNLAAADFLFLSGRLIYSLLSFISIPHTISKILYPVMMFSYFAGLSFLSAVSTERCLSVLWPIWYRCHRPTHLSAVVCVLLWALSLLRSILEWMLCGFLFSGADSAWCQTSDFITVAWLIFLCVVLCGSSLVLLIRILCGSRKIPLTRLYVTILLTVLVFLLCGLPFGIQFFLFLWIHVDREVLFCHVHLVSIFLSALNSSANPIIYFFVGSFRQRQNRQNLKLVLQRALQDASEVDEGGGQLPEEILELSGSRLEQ
# RGS4 inh – human RGS4 inhibition; hit rate 0.45% among 310,000; B-score at 10 µM; P49798; HEK293 M3R/RGS4 inducible, Fluo-4 calcium flux; hits give high values; triggered by carbachol at its EC20;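 active = B-score, a plate-corrected calcium signal, over three deviations above library mean, with baseline fluorescence within five deviations of library mean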;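 note: RGS4 expression induced by doxycycline in cells with stable M3 receptor; B-score is computed from the integrated fluorescence ratio over baseline after carbachol; higher B-score means a larger calcium signal and so more RGS4 inhibition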
# Target sequence (P49798 whole entry, looked up): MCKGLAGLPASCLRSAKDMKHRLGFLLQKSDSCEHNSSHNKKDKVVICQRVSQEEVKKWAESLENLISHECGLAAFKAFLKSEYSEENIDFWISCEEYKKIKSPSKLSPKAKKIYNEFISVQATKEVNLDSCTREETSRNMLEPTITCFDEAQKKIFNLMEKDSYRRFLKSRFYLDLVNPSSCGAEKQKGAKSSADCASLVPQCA
# MrgX1 allo act – allosterically activates human MrgX1 receptor signaling; MrgX1-HEK293, Fluo-4 calcium flux, FDSS; hits give high values; B-score at 10 µM; Q96LB2; hit rate 0.63% among 310,000; AID 588675;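 active = plate-corrected calcium response at least 3 library SD above typical, normal starting fluorescence, not activating the receptor alone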;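 note: compound read alongside a low EC10 to EC30 dose of BAM8-22 agonist; peak minus trough fluorescence over baseline measured at the second addition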
# RGS4 act – potentiators or activators of RGS4; HEK293 M3R/inducible RGS4, carbachol calcium flux Fluo4; hits give low values; AID 463111; hit rate 0.92% among 310,000; B-score at 10 µM;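 active = B-score of the integrated calcium signal more than 4 SD below the library mean, with starting fluorescence not abnormally high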;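 note: negative B-score means reduced calcium response which marks RGS4 activation or potentiation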
#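 Test system: HEK293 cells with stable M3R and inducible RGS4; also added: carbachol at ECmax as muscarinic agonist stimulus; schedule: dye loading 30 min 37 °C, buffer rest 30 min RT; technique: kinetic calcium fluorescence imaging with Fluo4-AM dye, 2 µM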
# MrgX1 ag – human MrgX1 receptor agonism, primary screen; Q96LB2; MrgX1-HEK293 cells, Fluo-4 calcium fluorescence, agonist mode; hits give high values; hit rate 0.44% among 310,000; AID 588627; B-score at 10 µM;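 active = calcium response B-score plate-corrected fluorescence ratio at least 3 library SD, with starting fluorescence B-score inside 5 SD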
#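 Test system: Stable human MrgX1 HEK293 cell line | Schedule: Overnight plating before 1 h dye loading | Read-out basis: Baseline-normalised fluorescence change ratio, B-scored | Detection: Kinetic calcium dye fluorescence, Fluo-4 NW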
# * marks the source's active call; other numbers are inactive results; i = inactive; . = no result given. The list is not random: actives were taken first. Their share in the collection is about 3.5%.
SMILES,MrgX1 antag,RGS4 inh,MrgX1 allo act,RGS4 act,MrgX1 ag
CN(C)c1ncnc2sc(-c3ccccc3)cc12,-7.1*,i,i,i,i
O=C(COc1ccc([N+](=O)[O-])cc1Cl)NCCc1ccccc1,i,i,9*,i,i
CCOCCCN1CN(S(=O)(=O)c2ccc(Cl)cc2)c2nc3ccccc3nc21,i,i,i,i,i
O=C1CSC(c2cccc([N+](=O)[O-])c2)N1c1ccccc1 (stereo not drawn),i,i,i,-7.5*,i
Cc1ccc(N2C(=O)c3ccccc3C2C(=O)c2ccc(C)c(C)c2O)cc1 (stereo not drawn),i,i,i,-7*,i
Cc1nc2scc(-c3ccccc3)c2c(=O)n1N=C1C=CC(=O)C=C1,.,i,.,-7.7*,.
COCCN(Cc1cc2cc(C)ccc2nc1Cl)C(=O)Nc1ccccc1OC,i,i,i,i,i
CCOC(=O)CSc1nc2ccccc2c(=O)n1CC,i,i,i,i,i
CNC(=S)NCc1ccc2[nH]c(C)cc2c1,i,i,i,i,i
CC(C)[C@H](NC(=O)[C@H](CCCN=C(N)N)NC(=O)NC(Cc1ccccc1)C(=O)O)C(=O)NC(C=O)CCCN=C(N)N (stereo partly drawn),i,i,i,i,46*
COC(=O)C1=NN(C(=O)c2ccc(Cl)cc2)C(O)(c2ccccc2)C1 (stereo not drawn),i,i,i,i,39*
Cc1ccc(/C(O)=C2/C(=O)C(=O)N(c3ccccn3)C2c2cccc([N+](=O)[O-])c2)cc1 (stereo not drawn),i,i,i,i,i
CCCCCN1C(=O)/C(=C/c2c(N3CCc4ccccc4C3)nc3ccccn3c2=O)SC1=S,-8.7*,i,i,i,i
Cc1nn(Cc2c(Cl)cccc2Cl)c(C)c1NC(=O)CCCn1nc(C)c([N+](=O)[O-])c1C,-4.5*,i,i,i,i
Oc1cccc2ccc(Nc3ccccn3)nc12,-7.4*,i,i,i,i
CCN(CC(=O)Nc1ccccc1OC)C(=O)CSCC(=O)Nc1ccc(OC)cc1,i,i,i,i,i
Fc1ccc(-c2cc(C(F)(F)F)nc(NCC3CCCO3)n2)cc1 (stereo not drawn),i,i,i,i,i
CCOC(=O)C1=C(C)N=c2s/c(=C\c3ccc(C(=O)O)cc3)c(=O)n2C1c1ccc(F)cc1 (stereo not drawn),-4.8*,i,i,-7.4*,i
Fc1ccc(NC(=S)Nc2ccc(F)c(Cl)c2)cc1Cl,-4.8*,i,i,i,i
CC(=O)NC(=S)Nc1ccc([N+](=O)[O-])cc1C,-8*,i,i,i,i
COC(=O)c1c(C)[nH]c(C(=O)OCC(=O)N(CC(C)C)c2c(N)n(Cc3ccccc3)c(=O)[nH]c2=O)c1C,i,i,i,i,i
CCCc1cc(O)c2c(C)cc(=O)oc2c1,i,i,i,i,31*
COc1ccc(C2SCC(=O)N2Cc2ccccc2)cc1 (stereo not drawn),i,i,i,i,i
O=C(O)COc1ccccc1/C=N/NC(=O)CSc1nnc(SCc2cccc3ccccc23)s1,i,i,i,i,i
CCOc1ccccc1NC(=O)CCc1nnc2ccc(N3CCC4(CC3)OCCO4)nn12,i,i,i,i,i
SMILES,MrgX1 antag,RGS4 inh,MrgX1 allo act,RGS4 act,MrgX1 ag
O=C(c1cc(Cl)ccc1F)N1CCCC(Nc2ccc3c(c2)OCCO3)C1 (stereo not drawn),i,i,i,i,i
Cc1nn(-c2cc(C(F)(F)F)ccc2Cl)c2nc(C(Cl)(Cl)Cl)[nH]c(=O)c12,i,i,i,i,43*
CN1CCN(/N=C/c2ccc(-c3ccccc3)cc2)CC1,i,i,i,i,i
O=C(/C=C/c1ccc(F)cc1)NC(=S)NNC(=O)[C@H]1C[C@@H]1c1ccccc1,i,i,i,i,43*
CCC(C)Sc1cccc(-c2nc3ccc(C)cn3c2NCc2ccccc2)c1 (stereo not drawn),i,i,i,-7.6*,i
OCCCNCc1ccc(N(c2ccccc2)c2ccccc2)cc1,i,i,i,-7.3*,i
O=C(Nc1nc(-c2cc(F)ccc2F)cs1)C1=COCCO1,-5.1*,i,i,i,i
O=C1Nc2ncccc2OC1CCO (stereo not drawn),i,i,i,i,i
Cc1nn(Cc2ccccc2Cl)c(C)c1NC(=O)/C=C/c1cnn(C)c1,-4.6*,i,i,i,i
CC1CCc2c(sc(NC(=O)CSc3ncn[nH]3)c2C#N)C1 (stereo not drawn),i,i,i,i,i
COC(=O)CN1C(=S)N(c2ccc(OC)cc2)C(=O)/C1=C/c1ccc(N2CCOCC2)cc1,-6.1*,i,i,i,i
CN(CC(=O)OCC(=O)NCc1ccccc1)S(=O)(=O)c1ccc(Cl)cc1,i,i,i,i,i
O=C(COc1ccc(Cl)cc1Cl)NCCCCc1ccccc1,i,i,i,i,i
COc1ccc(CC(=O)NC(C)c2nnc(SCC(=O)c3ccc(Br)cc3)n2C)cc1 (stereo not drawn),-7.4*,i,i,i,i
Cc1cccc(C(=O)OCC(=O)N2CCC(c3ccccc3)=N2)c1O,i,i,i,i,i
COC(=O)c1ccc(CN(C(C)=O)c2ccccc2)o1,i,i,i,-7.3*,i
COc1cc2c(cc1OC)C(C)N(C(=O)[C@@H](NC(=O)c1ccccc1)C(C)C)CC2 (stereo partly drawn),i,i,i,i,i
CCOC(=O)c1c(C)n(C)c2ccc(O)c(CN3CCN(C)CC3)c12,i,i,i,i,i
Cc1ccc(/C=C2\SC(=S)N(C3CCS(=O)(=O)C3)C2=O)o1 (stereo not drawn),i,i,i,i,i
CN(C)CCOC1c2ccccc2CSc2ccccc21 (stereo not drawn),i,i,i,-8.9*,i
CCO[C@H]1OC(C(=O)N2CCOCC2)=C[C@@H](C2CC2)[C@@H]1CCCO,i,i,i,i,i
CCCCCCCCC[n+]1cccc2c3ccccc3ccc21,i,i,i,-8.6*,i
O=C(CCC(=O)OCC(=O)c1ccc([N+](=O)[O-])cc1)Nc1ccccc1Cl,-5.5*,i,i,i,i
